ChEMBL document CHEMBL3351236, “Prodrug oncrasin-266 improves the stability, pharmacokinetics, and safety of NSC-743380” (Bioorg Med Chem, 2014)
Active and inactive are the calls of the source. The rule behind the calls is not given here.

Tests used:
Mus musculus [1] = assay: Toxicity in Balb/c mouse assessed as serum ALT level at 150 mg/kg, ip dosed daily for 3 days using compound formulated in Solutol HS15 and ethyl alcohol measured on day 6; assay type: organism-based; design: dose 150 mg/kg, route intraperitoneal; settings: in vivo, 72 h
[2] = Stability in stock solution with Solutol HS15 and ethyl alcohol solvent at room temperature by HPLC method; assay type: physicochemical
How it was run: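 Stock solutions were made by dissolving compound in 75% (w/v) Solutol HS15 in ethanol (about 20% v/v ethanol). Final concentrations were 8 mg/ml for prodrug and 5 mg/ml for parent. Stocks were stored at 4°C or room temperature; aliquots were frozen at −20°C before HPLC.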

NCI-H1299 = assay: Anticancer activity against human H1299 cells at 0.03 to 30 uM by sulforhodamine B assay; assay type: functional, cell-based
How it was run: (§1)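 Sulforhodamine B viability assay on lung cancer cells exposed to a range of compound concentrations for 3 days. Untreated reference: DMSO-treated cells set as 100. Values are mean ± SD of quadruplicate wells.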

Mus musculus [3] = assay: Toxicity in Balb/c mouse assessed as serum AST level at 25 mg/kg, ip dosed daily for 8 days using compound formulated in Solutol HS15 and ethyl alcohol; settings: in vivo, 192 h
[4] = Drug level in tumor of Balb/c mouse xenografted with human Calu3 cells at 60 mg/kg, iv using compound formulated in Solutol HS15 and ethyl alcohol measured after 24 hrs by HPLC/MS method; assay type: ADME, organism-based, Neoplasm, Calu-3; design: dose 60 mg/kg, route intravenous; settings: read-out: Drug uptake
How it was run: (§2)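 Nude mice bearing subcutaneous Calu3 xenografts, 1 mouse per treatment group. Organs and tumor were taken 24 h later and kept at −80°C, then homogenized in methanol (50 mg/ml) on ice. Homogenate was extracted with acetonitrile containing 0.2% formic acid plus an internal standard, centrifuged, and the supernatant analyzed by HPLC/MS.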

Mus musculus [5] = assay: Toxicity in Balb/c mouse assessed as mortality level at 300 mg/kg, ip using compound formulated in Solutol HS15 and ethyl alcohol measured after 3 days; assay type: organism-based; design: dose 300 mg/kg, route intraperitoneal; settings: in vivo, 72 h
How it was run: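 Acute toxicity: 3 Balb/c mice (7–8 weeks) per group, given i.p. 300 mg/kg on day 1 and again on day 2. Deaths were recorded by day; survivors were followed for 2 weeks.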

[6] = Stability in powder form in non-evacuated chambers at 37 degC after 14 days by HPLC method; assay type: physicochemical; settings: read-out: Stability
How it was run: (§3)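 Powders were kept at 4°C, room temperature (21°C) or 37°C and sampled for up to 90 days. Each aliquot was dissolved in DMSO, diluted with 9 volumes acetonitrile, and analyzed by HPLC for purity.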

Tumour = assay: Drug level in tumor of Balb/c mouse xenografted with human Calu3 cells assessed as aldehyde metabolite level at 60 mg/kg, iv using compound formulated in Solutol HS15 and ethyl alcohol measured after 24 hrs by HPLC/MS method; assay type: ADME, organism-based, Neoplasm, Calu-3; design: dose 60 mg/kg, route intravenous; settings: in vivo; how it was run: as §2
Mus musculus [7] = assay: Toxicity in Balb/c mouse assessed as serum ALT level at 25 mg/kg, ip dosed daily for 8 days using compound formulated in Solutol HS15 and ethyl alcohol measured on day 6; assay type: organism-based; design: dose 25 mg/kg, route intraperitoneal; settings: in vivo, 192 h
[8] = Half life in Balb/c mouse at 25 mg/kg, iv using compound formulated in Solutol HS15 and ethyl alcohol by HPLC/MS method; assay type: ADME, organism-based; design: dose 25 mg/kg, route intravenous; settings: in vivo
How it was run: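 Balb/c mice received 25 mg/kg by tail vein in Solutol HS15/ethanol vehicle. Blood was drawn from the tail vein at 0, 1, 2, 3.5, 7 and 24 h, 3 mice per time point, into lithium-heparin tubes. Plasma (50 µl) was precipitated with 150 µl acetonitrile containing 0.2% formic acid and internal standard, iced 15 min, centrifuged, and the supernatant analyzed by HPLC/MS for parent and released drug.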

NCI-H460 = assay: Anticancer activity against human H460 cells at 0.03 to 30 uM by sulforhodamine B assay; assay type: functional, cell-based; how it was run: as §1
Calu-3 = assay: Anticancer activity against human Calu3 cells at 0.03 to 30 uM by sulforhodamine B assay; assay type: functional, cell-based; how it was run: as §1
[9] = Drug level in lung of Balb/c mouse xenografted with human Calu3 cells at 60 mg/kg, iv using compound formulated in Solutol HS15 and ethyl alcohol measured after 24 hrs by HPLC/MS method; assay type: ADME, organism-based, Calu-3; design: dose 60 mg/kg, route intravenous; settings: read-out: Drug uptake; how it was run: as §2
[10] = Drug level in intestine of Balb/c mouse xenografted with human Calu3 cells at 60 mg/kg, iv using compound formulated in Solutol HS15 and ethyl alcohol measured after 24 hrs by HPLC/MS method; assay type: ADME, organism-based, Calu-3; design: dose 60 mg/kg, route intravenous; settings: read-out: Drug uptake; how it was run: as §2
Kidney = assay: Drug level in kidney of Balb/c mouse xenografted with human Calu3 cells assessed as aldehyde metabolite level at 60 mg/kg, iv using compound formulated in Solutol HS15 and ethyl alcohol measured after 24 hrs by HPLC/MS method; assay type: ADME, organism-based, Calu-3; design: dose 60 mg/kg, route intravenous; settings: in vivo; how it was run: as §2
Mus musculus [11] = assay: Toxicity in Balb/c mouse assessed as changes in blood cell parameters at 150 mg/kg, ip dosed daily for 3 days using compound formulated in Solutol HS15 and ethyl alcohol measured after 48 hrs; assay type: organism-based; design: dose 150 mg/kg, route intraperitoneal; settings: in vivo
Mus musculus [12] = assay: Toxicity in Balb/c mouse assessed as serum ALP level at 150 mg/kg, ip dosed daily for 3 days using compound formulated in Solutol HS15 and ethyl alcohol measured on day 6; assay type: organism-based; design: dose 150 mg/kg, route intraperitoneal; settings: in vivo, 72 h
[13] = Stability in injectable solution with Solutol HS15 and ethyl alcohol and 0.9% NaCl assessed as drug hydrolysis within 7 hrs at 37 degC by HPLC method; assay type: physicochemical; settings: read-out: Drug degradation
Liver = assay: Drug level in liver of Balb/c mouse xenografted with human Calu3 cells assessed as aldehyde metabolite level at 60 mg/kg, iv using compound formulated in Solutol HS15 and ethyl alcohol measured after 24 hrs by HPLC/MS method; assay type: ADME, organism-based, Calu-3; design: dose 60 mg/kg, route intravenous; settings: in vivo; how it was run: as §2
NCI-H157 = assay: Anticancer activity against human NCI-H157 cells at 0.03 to 30 uM by sulforhodamine B assay; assay type: functional, cell-based; how it was run: as §1
Intestine = assay: Drug level in intestine of Balb/c mouse xenografted with human Calu3 cells assessed as aldehyde metabolite level at 60 mg/kg, iv using compound formulated in Solutol HS15 and ethyl alcohol measured after 24 hrs by HPLC/MS method; assay type: ADME, organism-based, Calu-3; design: dose 60 mg/kg, route intravenous; settings: in vivo; how it was run: as §2
Lung = assay: Drug level in lung of Balb/c mouse xenografted with human Calu3 cells assessed as aldehyde metabolite level at 60 mg/kg, iv using compound formulated in Solutol HS15 and ethyl alcohol measured after 24 hrs by HPLC/MS method; assay type: ADME, organism-based, Calu-3; design: dose 60 mg/kg, route intravenous; settings: in vivo; how it was run: as §2
[14] = Stability in injectable solution with Solutol HS15 and ethyl alcohol and 0.9% NaCl assessed as drug hydrolysis within 7 hrs at room temperature by HPLC method; assay type: physicochemical; settings: 7 h
Mus musculus [15] = assay: Toxicity in Balb/c mouse assessed as serum AST level at 150 mg/kg, ip dosed daily for 3 days using compound formulated in Solutol HS15 and ethyl alcohol measured on day 6; assay type: organism-based; design: dose 150 mg/kg, route intraperitoneal; settings: in vivo, 72 h
[16] = Stability in powder form in non-evacuated chambers at 37 degC after 1 to 14 days by HPLC method; assay type: physicochemical; how it was run: as §3
Mus musculus [17] = assay: Toxicity in Balb/c mouse assessed as mortality at 150 mg/kg, ip dosed daily for 3 days using compound formulated in Solutol HS15 and ethyl alcohol measured on day 5; assay type: organism-based; design: dose 150 mg/kg, route intraperitoneal; settings: in vivo, 72 h
[18] = Stability in powder form at 4 degC to 37 degC after 1 to 14 days by HPLC method; assay type: physicochemical; how it was run: as §3
Mus musculus [19] = assay: Toxicity in Balb/c mouse assessed as histopathological changes in liver at 150 mg/kg, ip dosed once using compound formulated in Solutol HS15 and ethyl alcohol measured after 48 hrs; settings: in vivo
Spleen = assay: Drug level in spleen of Balb/c mouse xenografted with human Calu3 cells assessed as aldehyde metabolite level at 60 mg/kg, iv using compound formulated in Solutol HS15 and ethyl alcohol measured after 24 hrs by HPLC/MS method; assay type: ADME, organism-based, Calu-3; design: dose 60 mg/kg, route intravenous; settings: in vivo; how it was run: as §2
Mus musculus [20] = assay: Toxicity in Balb/c mouse assessed as serum ALP level at 25 mg/kg, ip dosed daily for 8 days using compound formulated in Solutol HS15 and ethyl alcohol measured on day 6; assay type: organism-based; design: dose 25 mg/kg, route intraperitoneal; settings: in vivo, 192 h

For OCc1cn(Cc2cccc(Cl)c2)c2ccccc12, the Activity (Mus musculus [1]) was 1936 U/L, the Stability [2] was 1 weeks and the Activity (NCI-H1299) was “inactive”. The Activity (Mus musculus [3]) was 206.7 U/L, the concentration at 24 h [4] was 4200 ng/g and the Activity (Mus musculus [5]) was “Toxic”. For the same compound, the remaining at 336 h [6] was < 5%, the Drug uptake (Tumour) was 1.7 µg/g and the Activity (Mus musculus [7]) was 80.3 U/L. For the same compound, the half-life [8] was 30 min, the Activity (NCI-H460) was “Active” and the Activity (Calu-3) was “Active”. The concentration at 24 h [9] was 4200 ng/g, the concentration at 24 h [10] was 14300 ng/g and the Drug uptake (Kidney) was 31 µg/g. The Activity (Mus musculus [11]) was “Non-toxic”, the Activity (Mus musculus [12]) was 3 U/L and the degraded at 7 h [13] was > 20%. For the same compound, the Drug uptake (Liver) was 25 µg/g, the Activity (NCI-H157) was “Active” and the Drug uptake (Intestine) was 30.1 µg/g. For the same compound, the Drug uptake (Lung) was 34.3 µg/g, the Stability [14] was “Stable” and the Activity (Mus musculus [15]) was 4045 U/L. For the same compound, the Stability [16] was “Unstable”, the Activity (Mus musculus [17]) was “Toxic” and the Stability [18] was “Stable”. For the same compound, the Activity (Mus musculus [19]) was “Toxic”, the Drug uptake (Spleen) was 19.9 µg/g and the Activity (Mus musculus [20]) was 44 U/L.
